Experiments:
Assay type in all cases: functional
[1] = Growth inhibition of human HOP92 cells at 10 uM after 48 hrs by sulforhodamine B assay; conditions: HOP-92, 48 h, read-out: GI
Method in brief: (§1)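 Run at NCI on the 60-line panel. Cells grown in RPMI 1640 with 5% FBS and 2 mM L-glutamine, plated at 5000–40,000 cells/well by doubling time, and held 24 h at 37 °C before dosing. Drug (DMSO stock) given at a single final 10 µM in triplicate wells for 48 h. Adherent cells fixed with cold TCA (10% final), suspension cells with 16% TCA. SRB stain read at 515 nm. Percent growth from Tz, C and Ti.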

[2] = test system: SK-MEL-5; assay: Growth inhibition of human SK-MEL-5 cells at 10 uM after 48 hrs by sulforhodamine B assay; conditions: SK-MEL-5, 48 h, read-out: GI; method in brief: as §1
[3] = test system: NCI-H226; assay: Growth inhibition of human NCI-H226 cells at 10 uM after 48 hrs by sulforhodamine B assay; conditions: NCI-H226, 48 h, read-out: GI; method in brief: as §1
[4] = test system: NCI-H23; assay: Growth inhibition of human NCI-H23 cells at 10 uM after 48 hrs by sulforhodamine B assay; conditions: NCI-H23, 48 h, read-out: GI; method in brief: as §1
[5] = test system: KM12; assay: Growth inhibition of human KM12 cells at 10 uM after 48 hrs by sulforhodamine B assay; conditions: KM12, 48 h, read-out: GI; method in brief: as §1
[6] = Growth inhibition of human LOXIMVI cells at 10 uM after 48 hrs by sulforhodamine B assay; conditions: LOX IMVI, read-out: GI; method in brief: as §1
[7] = test system: A549; assay: Growth inhibition of human A549 cells at 10 uM after 48 hrs by sulforhodamine B assay; conditions: A549, 48 h, read-out: GI; method in brief: as §1
[8] = Growth inhibition of human RXF393 cells at 10 uM after 48 hrs by sulforhodamine B assay; conditions: RXF 393, 48 h, read-out: GI; method in brief: as §1
[9] = Growth inhibition of human HOP62 cells at 10 uM after 48 hrs by sulforhodamine B assay; conditions: HOP-62, 48 h, read-out: GI; method in brief: as §1
[10] = Growth inhibition of human UACC257 cells at 10 uM after 48 hrs by sulforhodamine B assay; conditions: UACC-257, 48 h, read-out: GI
Method in brief: (§2)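 NCI-60 panel, adherent cells grown in RPMI 1640 with 5% FBS and 2 mM L-glutamine, plated at 5000–40,000 cells/well and preincubated 24 h at 37 °C, 5% CO2. 10 µM final compound from DMSO stock, triplicate wells, 48 h. Fixed with cold TCA (10% final, 60 min, 4 °C) and stained with 0.4% SRB. Absorbance read at 515 nm; growth calculated against time-zero and control wells.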

[11] = Growth inhibition of human RPMI8226 cells at 10 uM after 48 hrs by sulforhodamine B assay; conditions: RPMI-8226, 48 h, read-out: GI; method in brief: as §1
[12] = Growth inhibition of human DU145 cells at 10 uM after 48 hrs by sulforhodamine B assay; conditions: DU-145, 48 h, read-out: GI; method in brief: as §1
[13] = Growth inhibition of human SF295 cells at 10 uM after 48 hrs by sulforhodamine B assay; conditions: SF-295, 48 h, read-out: GI; method in brief: as §1
[14] = Growth inhibition of human NCI-ADR-RES cells at 10 uM after 48 hrs by sulforhodamine B assay; conditions: read-out: GI; method in brief: as §1
[15] = test system: NCI-H322M; assay: Growth inhibition of human NCI-H322M cells at 10 uM after 48 hrs by sulforhodamine B assay; conditions: read-out: GI; method in brief: as §1
[16] = Growth inhibition of human HCT15 cells at 10 uM after 48 hrs by sulforhodamine B assay; conditions: HCT-15, 48 h, read-out: GI; method in brief: as §1
[17] = Growth inhibition of human OVCAR5 cells at 10 uM after 48 hrs by sulforhodamine B assay; conditions: OVCAR-5, 48 h, read-out: GI; method in brief: as §1
[18] = Growth inhibition of human SF268 cells at 10 uM after 48 hrs by sulforhodamine B assay; conditions: SF-268, 48 h, read-out: GI; method in brief: as §1
[19] = Growth inhibition of human PC3 cells at 10 uM after 48 hrs by sulforhodamine B assay; conditions: PC-3, 48 h, read-out: GI; method in brief: as §1
[20] = test system: ACHN; assay: Growth inhibition of human ACHN cells at 10 uM after 48 hrs by sulforhodamine B assay; conditions: read-out: GI; method in brief: as §1
[21] = Growth inhibition of human UACC62 cells at 10 uM after 48 hrs by sulforhodamine B assay; conditions: UACC-62, 48 h, read-out: GI; method in brief: as §2
[22] = Growth inhibition of human HCC2998 cells at 10 uM after 48 hrs by sulforhodamine B assay; conditions: HCC 2998, 48 h, read-out: GI; method in brief: as §1
[23] = test system: MDA-MB-435; assay: Growth inhibition of human MDA-MB-435 cells at 10 uM after 48 hrs by sulforhodamine B assay; conditions: MDA-MB-435, 48 h, read-out: GI; method in brief: as §1
[24] = test system: NCI-H522; assay: Growth inhibition of human NCI-H522 cells at 10 uM after 48 hrs by sulforhodamine B assay; conditions: NCI-H522, 48 h, read-out: GI; method in brief: as §1
[25] = Growth inhibition of human HCT116 cells at 10 uM after 48 hrs by sulforhodamine B assay; conditions: HCT-116, 48 h, read-out: GI; method in brief: as §1
[26] = Growth inhibition of human SNB75 cells at 10 uM after 48 hrs by sulforhodamine B assay; conditions: SNB-75, 48 h, read-out: GI; method in brief: as §1
[27] = test system: MDA-MB-468; assay: Growth inhibition of human MDA-MB-468 cells at 10 uM after 48 hrs by sulforhodamine B assay; conditions: MDA-MB-468, 48 h, read-out: GI; method in brief: as §1
[28] = Growth inhibition of human SW620 cells at 10 uM after 48 hrs by sulforhodamine B assay; conditions: SW-620, 48 h, read-out: GI; method in brief: as §2
[29] = Growth inhibition of human Hs 578T cells at 10 uM after 48 hrs by sulforhodamine B assay; conditions: read-out: GI; method in brief: as §1
[30] = Growth inhibition of human Caki1 cells at 10 uM after 48 hrs by sulforhodamine B assay; conditions: CAKI-1, 48 h, read-out: GI; method in brief: as §1
[31] = Growth inhibition of human SF539 cells at 10 uM after 48 hrs by sulforhodamine B assay; conditions: SF-539, 48 h, read-out: GI; method in brief: as §1
[32] = test system: SK-MEL-28; assay: Growth inhibition of human SK-MEL-28 cells at 10 uM after 48 hrs by sulforhodamine B assay; conditions: SK-MEL-28, 48 h, read-out: GI; method in brief: as §1
[33] = test system: M14; assay: Growth inhibition of human M14 cells at 10 uM after 48 hrs by sulforhodamine B assay; conditions: M14, 48 h, read-out: GI; method in brief: as §1
[34] = test system: SR; assay: Growth inhibition of human SR cells at 10 uM after 48 hrs by sulforhodamine B assay; conditions: read-out: GI
Method in brief: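 NCI-60 screen. Cells were grown in RPMI 1640 with 5% FBS and 2 mM L-glutamine, plated at 5000–40,000 cells/well and held 24 h at 37 °C, 5% CO2. Single 10 µM final dose from DMSO stock, triplicate wells, 48 h. Settled cells were fixed with 80% TCA (16% final) and stained with 0.4% SRB. Dye was solubilized in 10 mM Tris and read at 515 nm. Growth was calculated against time-zero and untreated wells.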

Structure (SMILES) | inhibition of growth at 10 µM [1] | inhibition of growth at 10 µM [2] | inhibition of growth at 10 µM [3] | inhibition of growth at 10 µM [4] | inhibition of growth at 10 µM [5] | inhibition of growth at 10 µM [6] | inhibition of growth at 10 µM [7] | inhibition of growth at 10 µM [8] | inhibition of growth at 10 µM [9] | inhibition of growth at 10 µM [10] | inhibition of growth at 10 µM [11] | inhibition of growth at 10 µM [12] | inhibition of growth at 10 µM [13] | inhibition of growth at 10 µM [14] | inhibition of growth at 10 µM [15] | inhibition of growth at 10 µM [16] | inhibition of growth at 10 µM [17] | inhibition of growth at 10 µM [18] | inhibition of growth at 10 µM [19] | inhibition of growth at 10 µM [20] | further results
COc1ccc(Cc2nnc(Nc3ccc(Cl)c(C(F)(F)F)c3)c3ccccc23)cc1 | 58% | < 30% | 43% | 40% | 52% | < 30% | 62% | 33% | < 30% | < 30% | 94% | 37% | 49% | 50% | 37% | 58% | 33% | < 30% | 61% | 45% | inhibition of growth at 10 µM [21]: 41%; inhibition of growth at 10 µM [22]: 42%; inhibition of growth at 10 µM [23]: < 30%; inhibition of growth at 10 µM [24]: 49%; inhibition of growth at 10 µM [25]: 73%; inhibition of growth at 10 µM [26]: < 30%; inhibition of growth at 10 µM [27]: 54%; inhibition of growth at 10 µM [28]: < 30%; inhibition of growth at 10 µM [29]: 34%; inhibition of growth at 10 µM [30]: 35%; inhibition of growth at 10 µM [31]: 42%; inhibition of growth at 10 µM [32]: < 30%; inhibition of growth at 10 µM [33]: 48%; inhibition of growth at 10 µM [34]: 43%
COc1ccc(Cc2nnc(Nc3cccc(Cl)c3)c3ccccc23)cc1 | 63% | < 30% | 35% | < 30% | < 30% | < 30% | 45% | < 30% | < 30% | < 30% | 89% | < 30% | 33% | 32% | < 30% | 33% | < 30% | < 30% | 42% | 31% | inhibition of growth at 10 µM [21]: 39%; inhibition of growth at 10 µM [22]: < 30%; inhibition of growth at 10 µM [23]: < 30%; inhibition of growth at 10 µM [24]: 50%; inhibition of growth at 10 µM [25]: 49%; inhibition of growth at 10 µM [26]: 32%; inhibition of growth at 10 µM [27]: 30%; inhibition of growth at 10 µM [28]: < 30%; inhibition of growth at 10 µM [29]: < 30%; inhibition of growth at 10 µM [30]: < 30%; inhibition of growth at 10 µM [31]: 35%; inhibition of growth at 10 µM [32]: < 30%; inhibition of growth at 10 µM [33]: < 30%; inhibition of growth at 10 µM [34]: 43%
